Assay results: ChEMBL document CHEMBL2046393, “Enantiomeric derivatives of tokinolide B: absolute configuration and biological properties” (J Nat Prod, 2012)

Experiments:
Assay type in all cases: functional, cell-based
[1] = system: K562; experiment: Cytotoxicity against human K562 cells assessed as growth inhibition after 48 hrs by SRB assay; conditions: K562, 48 h
Method in brief: (§1)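 Cell lines from NCI, grown in RPMI-1640 with 10% FBS and antibiotics at 37 °C, 5% CO2. Seeding: HCT-15 10 × 10^4 cell/well, K562 5 × 10^4 cell/mL, SKLU-1 7500 cell/mL. After 24 h, compound added for 48 h. Cells fixed in cold TCA (60 min, 4 °C), stained with 0.4% SRB, dye extracted in Tris base, OD read at 515 nm. IC50 from linear regression; means ± SEM, three replicates.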

[2] = system: HCT-15; experiment: Cytotoxicity against human HCT15 cells assessed as growth inhibition after 48 hrs by SRB assay; conditions: HCT-15, 48 h; method in brief: as §1
[3] = system: SK-LU-1; experiment: Cytotoxicity against human SKLU1 cells assessed as growth inhibition after 48 hrs by SRB assay; conditions: SK-LU-1, 48 h; method in brief: as §1

SMILES | IC50 [1] [µM] | IC50 [2] [µM] | IC50 [3] [µM]
CCCC[C@]12O[C@@]34CCCC=C3C(=O)O[C@]43[C@@H](CCC)[C@@H]4C=C(C(=O)N1[C@H](C)c1ccccc1)[C@@]32CC4 | 5.7 | 5.4 | 4.1
CCCC[C@@]12O[C@]34CCCC=C3C(=O)O[C@@]43[C@H](CCC)[C@H]4C=C(C(=O)N1[C@H](C)c1ccccc1)[C@]32CC4 | 21.7 | 8.5 | 5.9
CCCC[C@@]12O[C@]34CCCC=C3C(=O)O[C@@]43[C@H](CCC)[C@@H]4C=C(C(=O)N1[C@@H](C)c1ccccc1)[C@]32CC4 | 13.9 | 7.5 | 4.9
CCCC[C@]12O[C@@]34CCCC=C3C(=O)O[C@]43[C@@H](CCC)[C@H]4C=C(C(=O)N1[C@@H](C)c1ccccc1)[C@@]32CC4 | 5.2 | 5.2 | 4.3
CCC/C=C1\OC(=O)C2=C[C@H]3CCC21[C@]1(OC(=O)C2=C1CCC=C2)[C@@H]3CCC (mixture of isomers) | 26.6 | 10.5 | 7.1
CCC/C=C1\OC(=O)C2=C1CC[C@H]1[C@@H]2[C@@]2(OC(=O)C3=C2CCC=C3)[C@H]1CCC (racemic) | 46.1 | 44.8 | 13.2
C=C1C(=O)O[C@@H]2C[C@@H](C)[C@@H]3C=CC(=O)[C@@]3(C)[C@@H](O)[C@H]12 [HELENALIN] | 0.28 | 0.29 | 0.21
